# Reference: ChEMBL document CHEMBL1255380, “Small molecule-mediated disruption of Wnt-dependent signaling in tissue regeneration and cancer” (Nat Chem Biol, 2009)
# Active and inactive are the calls of the source. No cut-off for these calls is given here.
# Legend:
# [1] = target: T1, Protein-serine O-palmitoleoyltransferase porcupine (Mus musculus) (UniProt Q9JJJ7); test: Increase in porcn levels in mouse L cell expressing Wnt and STF; assay type: cell-based
# T1 sequence (whole entry): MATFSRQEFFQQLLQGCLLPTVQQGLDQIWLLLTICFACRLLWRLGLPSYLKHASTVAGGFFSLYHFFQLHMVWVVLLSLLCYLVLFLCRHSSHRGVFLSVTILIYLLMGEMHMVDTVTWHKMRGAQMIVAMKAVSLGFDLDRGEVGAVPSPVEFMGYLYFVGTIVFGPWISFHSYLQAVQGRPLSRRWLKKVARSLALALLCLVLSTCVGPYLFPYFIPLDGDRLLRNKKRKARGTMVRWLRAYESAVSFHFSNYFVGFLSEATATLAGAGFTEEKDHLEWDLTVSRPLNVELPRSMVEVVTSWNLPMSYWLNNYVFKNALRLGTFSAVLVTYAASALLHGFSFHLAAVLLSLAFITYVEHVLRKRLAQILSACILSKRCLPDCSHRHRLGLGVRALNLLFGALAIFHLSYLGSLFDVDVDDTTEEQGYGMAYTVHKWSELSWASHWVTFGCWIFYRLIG
# [2] = target: T1, Protein-serine O-palmitoleoyltransferase porcupine (Mus musculus); test: Effect on porcn Endoplasmic reticulum localization in mouse L cell expressing Wnt and STF; assay type: cell-based
# [3] = target: T2, Protein-serine O-palmitoleoyltransferase porcupine (Homo sapiens) (UniProt Q9H237); test: Displacement of IWP-PB from porcn in HEK293 lysate by Western blot analysis
# T2 sequence (whole entry): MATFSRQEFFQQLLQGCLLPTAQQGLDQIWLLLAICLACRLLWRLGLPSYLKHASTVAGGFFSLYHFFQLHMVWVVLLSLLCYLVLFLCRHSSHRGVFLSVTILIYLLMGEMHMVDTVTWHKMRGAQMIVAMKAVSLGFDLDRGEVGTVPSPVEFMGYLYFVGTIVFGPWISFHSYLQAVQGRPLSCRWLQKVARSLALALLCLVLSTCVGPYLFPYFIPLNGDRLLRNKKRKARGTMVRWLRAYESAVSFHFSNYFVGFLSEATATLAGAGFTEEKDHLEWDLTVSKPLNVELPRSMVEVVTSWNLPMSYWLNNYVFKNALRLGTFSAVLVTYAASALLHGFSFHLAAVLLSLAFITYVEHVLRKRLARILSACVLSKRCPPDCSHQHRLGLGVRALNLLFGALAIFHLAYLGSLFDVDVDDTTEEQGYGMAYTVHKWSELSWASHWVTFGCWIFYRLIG
# [4] = target: T2, Protein-serine O-palmitoleoyltransferase porcupine (Homo sapiens); test: Inhibition of porcn-mediated Shh palmitoylation in human DLD1 lysate by detergent solubility fractionation assessed as [3H]palmitate incorporation at 2.5 uM by autoradiography method
# [5] = target: T1, Protein-serine O-palmitoleoyltransferase porcupine (Mus musculus); test: Inhibition of porcn-mediated Wnt5A palmitoylation in mouse L cell expressing Wnt5A and STF by detergent solubility fractionation assessed as [3H]palmitate incorporation at 2 uM by autoradiography method; assay type: cell-based
# [6] = target: Protein Wnt-3a (Mus musculus) (UniProt P27467); test: Inhibition of Wnt3A palmitoylation in mouse L cell expressing Wnt3a and overexpressing porcn by detergent solubility fractionation assessed as [3H]palmitate incorporation at 2.5 uM by autoradiography method
# [7] = target: Protein Wnt-3a (Mus musculus) (UniProt P27467); test: Inhibition of Wnt3A lipidation in mouse L cell expressing Wnt3a and overexpressing porcn at 2 uM by detergent solubility fractionation assay; assay type: cell-based
# [8] = target: Protein Wnt-3a (Homo sapiens) (UniProt P56704); test: Inhibition of palmitoylation of Wnt3A expressed in mouse L cell by detergent solubility fractionation assessed as [3H]palmitate incorporation at 2.5 uM by autoradiography method; assay type: cell-based
# [9] = target: Protein Wnt-3a (Homo sapiens) (UniProt P56704); test: Inhibition of lipidation of Wnt3A expressed in mouse L cell at 2 uM by detergent solubility fractionation assay; assay type: cell-based
# [10] = target: Lysophospholipid acyltransferase 5 (Mus musculus) (UniProt Q91V01); test: Inhibition of MBOAT5 mediated Wnt3a pathway activity in mouse L cell expressing Wnt3a assessed as decreased firefly luciferase reporter expression at 0.25 uM to 1 uM; assay type: cell-based
# [11] = target: Membrane-bound glycerophospholipid O-acyltransferase 2 (Mus musculus) (UniProt Q8R3I2); test: Inhibition of MBOAT2 mediated Wnt3a pathway activity in mouse L cell expressing Wnt3a assessed as decreased firefly luciferase reporter expression at 0.25 uM to 1 uM; assay type: cell-based
# [12] = target: Membrane-bound glycerophospholipid O-acyltransferase 1 (Mus musculus) (UniProt Q8BH98); test: Inhibition of MBOAT1 mediated Wnt3a pathway activity in mouse L cell expressing Wnt3a assessed as decreased firefly luciferase reporter expression at 0.25 uM to 1 uM; assay type: cell-based
# [13] = target: Membrane-bound ghrelin O-acyltransferase MBOAT4 (Mus musculus) (UniProt P0C7A3); test: Inhibition of GOAT mediated Wnt3a pathway activity in mouse L cell expressing Wnt3a assessed as decreased firefly luciferase reporter expression at 0.25 uM to 1 uM; assay type: cell-based
# [14] = target: Protein-cysteine N-palmitoyltransferase HHAT (Mus musculus) (UniProt Q8BMT9); test: Inhibition of HHAT mediated Wnt pathway activity in mouse L cell expressing Wnt3a assessed as decreased firefly luciferase reporter expression at 0.25 uM to 1 uM; assay type: cell-based
# [15] = target: Sterol O-acyltransferase 1 (Mus musculus) (UniProt Q61263); test: Inhibition of ACAT mediated Wnt3a pathway activity in mouse L cell expressing Wnt3a assessed as decreased firefly luciferase reporter expression at 0.25 uM to 1 uM; assay type: cell-based
# [16] = target: Protein Wnt-3a (Homo sapiens) (UniProt P56704); test: Inhibition of Wnt3A secretion in mouse L cell expressing Wnt3a overexpressing Evi assessed as decreased Gaussia luciferase reporter expression at 0.25 uM to 1 uM; assay type: cell-based
# Summary of the method: (§1)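 Wnt secretion test: L-cells transiently transfected with Wnt-Gaussia luciferase fusion construct, incubated with compounds immediately after transfection, GL activity measured 48 hrs later.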
# [17] = target: Protein Wnt-3a (Homo sapiens) (UniProt P56704); test: Inhibition of Wnt3A secretion in mouse L cell expressing Wnt3a overexpressing porcn assessed as decreased Gaussia luciferase reporter expression at 0.25 uM to 1 uM; assay type: cell-based; summary of the method: as §1
# [18] = target: Protein Wnt-3a (Homo sapiens) (UniProt P56704); test: Inhibition of Wnt3A activity in mouse L cell expressing Wnt3A and STF and overexpressing Evi assessed as decreased firefly luciferase reporter expression at 0.25 uM to 1 uM; assay type: cell-based
# [19] = target: Protein Wnt-3a (Homo sapiens) (UniProt P56704); test: Inhibition of Wnt3A activity in mouse L cell expressing Wnt3A and STF and overexpressing porcn assessed as decreased firefly luciferase reporter expression at 0.25 uM to 1 uM; assay type: cell-based
# [20] = Inhibition of Wnt3A/[…] pathway activity in mouse L cell expressing Wnt3a assessed as inhibition of […] accumulation at 5 uM after 24 hrs by Western blot analysis; assay type: cell-based
# [21] = Inhibition of Wnt3A/[…] pathway activity in mouse L cell expressing Wnt3a assessed as decrease in phosphorylated Dvl2 level at 5 uM after 24 hrs by Western blot analysis; assay type: cell-based
# [22] = Inhibition of Wnt3A/[…] pathway activity in mouse L cell expressing Wnt3a assessed as decrease in phosphorylated Lrp6 level at 5 uM after 24 hrs by Western blot analysis; assay type: cell-based
# [23] = organism: Danio rerio; test: Inhibition of caudal fin regeneration after mechanical resection in zebrafish at 10 uM after 7 days; assay type: functional, organism-based
# Summary of the method: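 Zebrafish 3-6 months old anaesthetized in 0.02% Tricaine; half of caudal fin resected with razor blade; kept at 28°C in tank water with 10μM compound or DMSO; water and compound replenished daily over assay period.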
# [24] = Inhibition of Notch pathway in mouse L cells at 2.5 uM
# [25] = target: Axin-2 (Homo sapiens) (UniProt Q9Y2T1); test: Induction of Axin2 accumulation in human DLD1 cells by Western blot analysis; assay type: cell-based; settings: DLD-1
# Summary of the method: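 DLD-1 cells exposed to IWR compound at 10μM for a 48 hr assay period; protein levels assessed by Western blot of cell lysates.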
# [26] = Inhibition of Wnt3A/[…] pathway activity in mouse L cell expressing Wnt3a assessed as inhibition of […] accumulation at 10 uM after 24 hrs by Western blot analysis; assay type: cell-based
# [27] = Inhibition of Wnt3A/[…] pathway activity in mouse L cell expressing Wnt3a assessed as decrease in phosphorylated Dvl2 level at 10 uM after 24 hrs by Western blot analysis; assay type: cell-based
# [28] = Inhibition of Wnt3A/[…] pathway activity in mouse L cell expressing Wnt3a assessed as decrease in phosphorylated Lrp6 level at 10 uM after 24 hrs by Western blot analysis; assay type: cell-based
# [29] = Inhibition of Wnt2/beta-[…] pathway activity in mouse L cell expressing Wnt2 and STF assessed as decreased firefly luciferase reporter expression; assay type: cell-based
# [30] = Inhibition of Wnt1/beta-[…] pathway activity in mouse L cell expressing Wnt1 and STF assessed as decreased firefly luciferase reporter expression; assay type: cell-based
# [31] = Inhibition of Wnt3A/[…] pathway activity in mouse L cell expressing Wnt3A and STF assessed as decreased firefly luciferase reporter expression; assay type: cell-based
# Summary of the method: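 L-Wnt-STF cells (mouse L-cells stably carrying SuperTopFlash firefly luciferase reporter, control reporter and Wnt3A expression construct), ~5K per well; compounds added 24 hrs after seeding; luciferase activities read 24 hrs later; IC50s calculated from these dose-dependent assays.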
# [32] = test system: DLD-1; test: Decrease in beta-[…] accumulation in human DLD1 cells expressing in APC mutant; assay type: functional, cell-based
# [33] = Inhibition of Wnt/beta-[…] pathway activity in mouse L cell expressing Wnt and STF assessed as decreased firefly luciferase reporter expression; assay type: cell-based
# [34] = test system: L929; test: Decrease in beta-[…] accumulation in APC-deficient mouse L cell; assay type: functional, cell-based
# [35] = test system: Cos1; test: Effect on Axin2 subcellular redistribution in african green monkey Cos1 cells by immunostaining method; assay type: cell-based; settings: Chlorocebus aethiops
# [36] = target: Axin-2 (Homo sapiens) (UniProt Q9Y2T1); test: Induction of Axin2 stabilization in human DLD1 cells assessed as inhibition of Wnt/beta-[…] pathway; assay type: cell-based; settings: DLD-1
# [37] = test system: HEK293; test: Effect on interaction between Axin1-GFP and PP2A in HEK293 cell lysate at 10 uM by Western blot analysis; assay type: cell-based; settings: Homo sapiens
# [38] = test system: L; test: Effect on proteasome in mouse L cell expressing Wnt assessed as accumulation of Axin1 by Western blot analysis
# Summary of the method: (§2)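 L-Wnt-STF cells (L-cells stably carrying Wnt3A, STF firefly luciferase reporter and control reporter) treated with IWR (10μM) or IWP (5μM) compounds, with or without cycloheximide (100μM), over 48 hrs; lysates probed by Western blot.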
# [39] = test system: L; test: Effect on proteasome in mouse L cell expressing Wnt assessed as accumulation of beta-[…] by Western blot analysis; summary of the method: as §2
# [40] = test system: DLD-1; test: Inhibition of Axin2 protein degradation in human DLD1 cells by Western blot analysis; assay type: functional, cell-based
# Summary of the method: (§3)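 DLD-1 cells treated over a 48 hr assay period with IWR compound (10μM), with or without cycloheximide (100μM); Axin2 protein assessed by Western blot.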
# [41] = test system: DLD-1; test: Inhibition of Axin2 protein degradation in human DLD1 cells by Western blot analysis in presence of 100 uM cyclohexamide; assay type: functional, cell-based; summary of the method: as §3
# [42] = target: Protein Wnt (Danio rerio) (UniProt Q6IYD9); settings: 10 uM
# Protein Wnt (Danio rerio), sequence (Q6IYD9 as listed by the source): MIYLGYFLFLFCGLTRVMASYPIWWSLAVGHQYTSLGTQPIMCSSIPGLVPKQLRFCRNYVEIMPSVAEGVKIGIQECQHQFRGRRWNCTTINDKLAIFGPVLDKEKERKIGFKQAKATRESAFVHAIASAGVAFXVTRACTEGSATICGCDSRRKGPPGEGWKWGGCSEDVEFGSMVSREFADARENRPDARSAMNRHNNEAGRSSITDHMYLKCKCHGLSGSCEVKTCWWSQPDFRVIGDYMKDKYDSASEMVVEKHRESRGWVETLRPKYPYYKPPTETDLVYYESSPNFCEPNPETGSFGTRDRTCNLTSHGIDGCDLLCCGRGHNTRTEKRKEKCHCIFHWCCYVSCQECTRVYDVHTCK
# Protein Wnt-3a (Homo sapiens), sequence (P56704 whole entry, the tested form may be a part): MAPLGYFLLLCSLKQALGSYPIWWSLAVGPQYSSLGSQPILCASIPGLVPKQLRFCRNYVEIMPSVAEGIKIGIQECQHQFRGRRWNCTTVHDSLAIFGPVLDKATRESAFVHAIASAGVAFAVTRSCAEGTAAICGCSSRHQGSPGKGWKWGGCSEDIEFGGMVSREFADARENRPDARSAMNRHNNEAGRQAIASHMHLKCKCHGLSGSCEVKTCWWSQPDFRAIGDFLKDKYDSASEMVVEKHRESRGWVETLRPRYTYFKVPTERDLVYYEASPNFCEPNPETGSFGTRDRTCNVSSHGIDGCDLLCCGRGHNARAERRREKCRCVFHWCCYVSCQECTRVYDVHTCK
# Axin-2 (Homo sapiens), sequence (Q9Y2T1 whole entry): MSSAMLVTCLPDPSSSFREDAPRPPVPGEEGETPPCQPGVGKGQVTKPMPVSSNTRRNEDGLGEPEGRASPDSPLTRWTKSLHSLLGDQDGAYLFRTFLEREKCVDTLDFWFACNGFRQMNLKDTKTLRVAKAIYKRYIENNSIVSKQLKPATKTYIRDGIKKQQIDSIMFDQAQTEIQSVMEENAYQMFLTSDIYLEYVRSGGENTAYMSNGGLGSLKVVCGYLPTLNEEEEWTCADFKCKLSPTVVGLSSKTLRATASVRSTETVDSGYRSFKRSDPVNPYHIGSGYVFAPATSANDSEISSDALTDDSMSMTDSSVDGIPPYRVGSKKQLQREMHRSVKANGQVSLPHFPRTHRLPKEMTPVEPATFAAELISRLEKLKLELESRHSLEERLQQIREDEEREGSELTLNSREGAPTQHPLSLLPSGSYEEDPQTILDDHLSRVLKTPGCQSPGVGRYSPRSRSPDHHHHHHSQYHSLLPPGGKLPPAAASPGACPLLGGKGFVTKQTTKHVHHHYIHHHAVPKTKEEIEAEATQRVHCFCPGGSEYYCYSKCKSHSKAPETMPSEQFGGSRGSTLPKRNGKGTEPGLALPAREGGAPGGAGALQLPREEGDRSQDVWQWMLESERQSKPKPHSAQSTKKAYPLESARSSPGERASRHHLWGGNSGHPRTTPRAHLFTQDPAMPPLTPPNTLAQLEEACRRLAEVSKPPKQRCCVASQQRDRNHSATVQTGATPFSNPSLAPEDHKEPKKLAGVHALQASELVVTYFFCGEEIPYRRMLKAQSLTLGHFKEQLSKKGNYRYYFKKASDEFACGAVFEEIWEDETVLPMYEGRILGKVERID
# Protein Wnt-3a (Mus musculus), sequence (P27467 whole entry): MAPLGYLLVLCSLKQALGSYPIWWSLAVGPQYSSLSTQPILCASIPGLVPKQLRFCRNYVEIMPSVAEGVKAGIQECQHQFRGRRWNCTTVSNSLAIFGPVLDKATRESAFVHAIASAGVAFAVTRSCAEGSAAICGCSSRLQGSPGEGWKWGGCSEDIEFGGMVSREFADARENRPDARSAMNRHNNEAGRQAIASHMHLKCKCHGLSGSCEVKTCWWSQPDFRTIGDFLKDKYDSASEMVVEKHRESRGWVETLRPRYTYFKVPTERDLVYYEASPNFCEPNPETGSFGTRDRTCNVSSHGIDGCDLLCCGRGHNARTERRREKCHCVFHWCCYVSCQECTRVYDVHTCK
# Protein-cysteine N-palmitoyltransferase HHAT (Mus musculus), sequence (Q8BMT9 whole entry): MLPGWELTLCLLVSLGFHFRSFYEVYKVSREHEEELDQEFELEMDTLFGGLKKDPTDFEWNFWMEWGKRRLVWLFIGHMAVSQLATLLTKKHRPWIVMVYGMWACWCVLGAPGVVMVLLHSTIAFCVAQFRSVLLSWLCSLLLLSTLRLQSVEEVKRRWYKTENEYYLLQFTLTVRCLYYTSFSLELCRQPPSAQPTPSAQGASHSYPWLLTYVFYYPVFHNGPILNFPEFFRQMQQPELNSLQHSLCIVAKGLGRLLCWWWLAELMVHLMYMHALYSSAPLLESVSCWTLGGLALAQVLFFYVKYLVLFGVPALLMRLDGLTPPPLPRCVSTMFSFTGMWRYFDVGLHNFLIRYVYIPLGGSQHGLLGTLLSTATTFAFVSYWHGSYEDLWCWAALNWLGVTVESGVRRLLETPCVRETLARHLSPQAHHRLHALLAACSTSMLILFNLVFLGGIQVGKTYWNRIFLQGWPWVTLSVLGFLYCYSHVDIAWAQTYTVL
# Membrane-bound ghrelin O-acyltransferase MBOAT4 (Mus musculus), sequence (P0C7A3 whole entry): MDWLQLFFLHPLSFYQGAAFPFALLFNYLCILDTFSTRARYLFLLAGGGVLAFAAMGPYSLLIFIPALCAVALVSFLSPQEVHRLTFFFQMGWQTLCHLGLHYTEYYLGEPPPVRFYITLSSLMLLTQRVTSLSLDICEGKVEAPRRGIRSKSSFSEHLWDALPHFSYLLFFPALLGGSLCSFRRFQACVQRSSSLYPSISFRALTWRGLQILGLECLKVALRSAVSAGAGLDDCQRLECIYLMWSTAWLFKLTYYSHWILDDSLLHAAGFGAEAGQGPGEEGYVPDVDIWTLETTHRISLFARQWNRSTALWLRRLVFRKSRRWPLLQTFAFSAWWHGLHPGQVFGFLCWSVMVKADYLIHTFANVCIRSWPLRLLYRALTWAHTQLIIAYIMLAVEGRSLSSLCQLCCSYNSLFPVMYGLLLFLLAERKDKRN
# Membrane-bound glycerophospholipid O-acyltransferase 2 (Mus musculus), sequence (Q8R3I2 whole entry): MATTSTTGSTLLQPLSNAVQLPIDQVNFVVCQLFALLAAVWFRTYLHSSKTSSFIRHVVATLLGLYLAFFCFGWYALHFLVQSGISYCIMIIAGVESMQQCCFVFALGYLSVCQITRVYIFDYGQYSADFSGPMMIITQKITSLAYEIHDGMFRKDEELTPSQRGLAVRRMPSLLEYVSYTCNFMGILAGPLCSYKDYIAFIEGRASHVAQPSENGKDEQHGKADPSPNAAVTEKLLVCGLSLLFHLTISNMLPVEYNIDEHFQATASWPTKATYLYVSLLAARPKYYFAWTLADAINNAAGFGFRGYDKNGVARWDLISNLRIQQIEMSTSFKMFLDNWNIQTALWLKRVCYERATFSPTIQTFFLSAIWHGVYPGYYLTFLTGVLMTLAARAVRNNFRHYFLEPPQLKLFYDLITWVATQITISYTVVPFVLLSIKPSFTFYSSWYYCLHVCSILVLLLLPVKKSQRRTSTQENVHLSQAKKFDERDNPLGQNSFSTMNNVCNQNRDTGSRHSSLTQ
# Sterol O-acyltransferase 1 (Mus musculus), sequence (Q61263 whole entry): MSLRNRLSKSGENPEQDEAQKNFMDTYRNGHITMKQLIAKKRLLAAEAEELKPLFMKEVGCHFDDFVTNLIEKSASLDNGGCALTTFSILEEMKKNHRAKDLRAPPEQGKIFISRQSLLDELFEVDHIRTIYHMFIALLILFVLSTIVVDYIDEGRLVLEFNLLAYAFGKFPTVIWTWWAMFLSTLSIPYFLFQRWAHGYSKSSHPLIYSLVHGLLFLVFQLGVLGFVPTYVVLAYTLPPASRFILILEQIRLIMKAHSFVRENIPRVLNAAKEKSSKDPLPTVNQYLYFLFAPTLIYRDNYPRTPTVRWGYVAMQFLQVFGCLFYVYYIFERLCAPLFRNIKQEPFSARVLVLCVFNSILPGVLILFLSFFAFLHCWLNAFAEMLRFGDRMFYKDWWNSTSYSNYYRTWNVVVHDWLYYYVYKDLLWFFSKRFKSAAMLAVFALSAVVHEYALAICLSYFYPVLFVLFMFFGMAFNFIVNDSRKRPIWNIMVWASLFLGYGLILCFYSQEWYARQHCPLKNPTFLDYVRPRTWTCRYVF
# Membrane-bound glycerophospholipid O-acyltransferase 1 (Mus musculus), sequence (Q8BH98 whole entry): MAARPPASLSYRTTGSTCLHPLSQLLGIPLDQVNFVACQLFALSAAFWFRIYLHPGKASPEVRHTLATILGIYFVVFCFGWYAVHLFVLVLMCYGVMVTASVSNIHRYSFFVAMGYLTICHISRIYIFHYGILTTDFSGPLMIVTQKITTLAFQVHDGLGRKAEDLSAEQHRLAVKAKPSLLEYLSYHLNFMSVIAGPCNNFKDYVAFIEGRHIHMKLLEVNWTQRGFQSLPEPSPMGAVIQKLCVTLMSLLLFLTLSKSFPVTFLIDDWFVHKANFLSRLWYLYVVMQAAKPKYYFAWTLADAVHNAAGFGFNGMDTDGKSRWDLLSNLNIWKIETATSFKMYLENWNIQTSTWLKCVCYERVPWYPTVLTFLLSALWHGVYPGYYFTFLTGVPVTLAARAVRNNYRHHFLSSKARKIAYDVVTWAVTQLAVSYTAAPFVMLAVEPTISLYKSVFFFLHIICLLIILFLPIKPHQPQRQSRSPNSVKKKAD
# Lysophospholipid acyltransferase 5 (Mus musculus), sequence (Q91V01 whole entry): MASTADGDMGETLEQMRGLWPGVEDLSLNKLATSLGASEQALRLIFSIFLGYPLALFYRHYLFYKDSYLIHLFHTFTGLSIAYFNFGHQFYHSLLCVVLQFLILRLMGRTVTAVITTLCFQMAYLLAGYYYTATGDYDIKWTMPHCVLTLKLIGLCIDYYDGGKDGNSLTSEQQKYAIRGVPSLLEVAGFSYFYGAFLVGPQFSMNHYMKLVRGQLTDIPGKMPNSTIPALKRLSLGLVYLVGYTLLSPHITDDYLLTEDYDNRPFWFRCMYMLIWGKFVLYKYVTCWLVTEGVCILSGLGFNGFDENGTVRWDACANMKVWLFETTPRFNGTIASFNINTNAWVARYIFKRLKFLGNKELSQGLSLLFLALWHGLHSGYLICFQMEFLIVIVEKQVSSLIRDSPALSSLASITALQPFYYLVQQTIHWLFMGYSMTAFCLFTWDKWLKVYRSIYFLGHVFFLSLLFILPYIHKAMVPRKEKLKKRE
structure (smiles),measurement,setting,value
Cc1ccc2nc(NC(=O)CSc3nc4c(c(=O)n3-c3ccccc3)SCC4)sc2c1,Activity,[1],Active
same,Activity,[2],inactive
same,inhibition,[3],Active
same,inhibition,[4],inactive
same,inhibition,[5],Active
same,inhibition,[6],inactive
same,inhibition,[7],Active
same,inhibition,[8],Active
same,inhibition,[9],Active
same,inhibition,[10],inactive
same,inhibition,[11],inactive
same,inhibition,[12],inactive
same,inhibition,[13],inactive
same,inhibition,[14],inactive
same,inhibition,[15],inactive
same,inhibition,[16],inactive
same,inhibition,[17],inactive
same,inhibition,[18],inactive
same,inhibition,[19],inactive
same,inhibition,[20],Active
same,inhibition,[21],Active
same,inhibition,[22],Active
same,inhibition,[23],inactive
same,inhibition,[24],inactive
Cc1ccnc2c(NC(=O)c3ccc(N4C(=O)[C@@H]5[C@H](C4=O)[C@@H]4C=C[C@H]5C4)cc3)cccc12,Activity,[25],Active
same,inhibition,[26],Active
same,inhibition,[27],inactive
same,inhibition,[28],inactive
same,inhibition,[29],Active
same,inhibition,[30],Active
same,inhibition,[31],Active
same,inhibition,[23],Active
same,inhibition,[32],Active
same,IC50,[33],0.23 µM
O=C(Nc1cccc2cccnc12)c1ccc(N2C(=O)[C@@H]3[C@H](C2=O)[C@@H]2C=C[C@H]3C2)cc1,Activity,[25],Active
same,inhibition,[26],Active
same,inhibition,[27],inactive
same,inhibition,[28],inactive
same,inhibition,[29],Active
same,inhibition,[30],Active
same,inhibition,[31],Active
same,inhibition,[23],Active
same,inhibition,[34],Active
same,inhibition,[32],Active
same,Activity,[35],inactive
same,Activity,[36],Active
same,Activity,[37],inactive
same,Activity,[38],inactive
same,Activity,[39],inactive
same,inhibition,[40],Active
same,inhibition,[41],inactive
same,inhibition,[42],Active
